In ChEMBL document CHEMBL4387749, “Naphthalene-triazolopyrimidine hybrid compounds as potential multifunctional anti-Alzheimer's agents” (Bioorg Med Chem, 2019):
Active and inactive are the calls of the source. The rule behind the calls is not given here.

Experiments:
[1] = Selectivity index, ratio of IC50 for equine serum BuChE to IC50 for electric eel Ache
In short: (§1)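 Ellman method. Equine serum BuChE 0.06 U/mL (for ratio lines, electric eel AChE 0.22 U/mL) in 1 M potassium phosphate buffer. Enzyme stood 5 min with compound before 0.01 M DTNB was added, with butyrylthiocholine iodide as substrate (acetylthiocholine for AChE). Compound range 0.01–100 µM final. IC50 as mean ± SD of three independent experiments. SI = IC50 BuChE / IC50 AChE.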

Acetylcholinesterase = Acetylcholinesterase (Electrophorus electricus, UniProt O42275); assay: Inhibition of electric eel Ache using acetylthiocholine iodide as substrate preincubated for 5 mins followed by substrate addition and measured after 5 mins by Ellman method
Acetylcholinesterase, sequence (O42275 whole entry): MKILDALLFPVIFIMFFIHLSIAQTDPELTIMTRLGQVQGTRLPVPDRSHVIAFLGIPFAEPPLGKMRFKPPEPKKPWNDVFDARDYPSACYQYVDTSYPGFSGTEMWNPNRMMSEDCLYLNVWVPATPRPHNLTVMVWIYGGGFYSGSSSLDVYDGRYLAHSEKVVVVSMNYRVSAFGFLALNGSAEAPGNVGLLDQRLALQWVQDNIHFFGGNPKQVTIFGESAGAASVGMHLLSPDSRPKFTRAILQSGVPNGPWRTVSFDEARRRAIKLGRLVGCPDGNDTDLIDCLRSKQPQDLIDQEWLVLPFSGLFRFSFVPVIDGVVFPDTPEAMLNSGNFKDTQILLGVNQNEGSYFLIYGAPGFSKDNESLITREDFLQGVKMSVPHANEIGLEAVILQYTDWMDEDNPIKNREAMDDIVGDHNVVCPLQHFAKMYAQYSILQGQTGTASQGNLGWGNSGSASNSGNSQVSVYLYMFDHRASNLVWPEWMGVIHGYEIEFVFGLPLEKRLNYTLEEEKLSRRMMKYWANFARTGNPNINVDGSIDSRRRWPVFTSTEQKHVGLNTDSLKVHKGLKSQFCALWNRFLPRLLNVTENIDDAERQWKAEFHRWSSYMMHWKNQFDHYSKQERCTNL

Cholinesterase = Cholinesterase (Equus caballus, UniProt P81908); assay: Inhibition of equine serum BuChE using butyrylthiocholine iodide as substrate preincubated for 5 mins followed by substrate addition and measured after 5 mins by Ellman method; in short: as §1
Cholinesterase, sequence (P81908 whole entry): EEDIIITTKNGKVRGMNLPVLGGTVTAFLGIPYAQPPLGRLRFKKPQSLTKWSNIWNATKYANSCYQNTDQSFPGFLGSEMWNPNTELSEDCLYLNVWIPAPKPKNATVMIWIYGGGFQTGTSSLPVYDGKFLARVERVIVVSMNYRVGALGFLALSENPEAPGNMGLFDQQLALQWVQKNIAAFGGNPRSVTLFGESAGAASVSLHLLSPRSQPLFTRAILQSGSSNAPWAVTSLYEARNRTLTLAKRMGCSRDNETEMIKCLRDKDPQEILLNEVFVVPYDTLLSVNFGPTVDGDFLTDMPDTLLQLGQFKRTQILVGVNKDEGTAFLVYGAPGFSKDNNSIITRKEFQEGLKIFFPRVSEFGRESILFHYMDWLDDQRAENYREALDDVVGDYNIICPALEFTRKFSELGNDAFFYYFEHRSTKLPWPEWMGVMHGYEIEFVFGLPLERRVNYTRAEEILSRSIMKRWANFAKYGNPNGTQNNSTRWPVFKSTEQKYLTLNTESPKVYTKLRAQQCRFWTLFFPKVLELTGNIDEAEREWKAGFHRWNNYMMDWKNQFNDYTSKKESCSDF

[2] = molecular target: T1, Amyloid-beta precursor protein (Homo sapiens, UniProt P05067); assay: Inhibition of HFIP-pretreated self-induced amyloid beta (1 to 42) (unknown origin) aggregation at 50 uM measured after 48 hrs by ThT fluorescence assay relative to control
T1 sequence (P05067 whole entry): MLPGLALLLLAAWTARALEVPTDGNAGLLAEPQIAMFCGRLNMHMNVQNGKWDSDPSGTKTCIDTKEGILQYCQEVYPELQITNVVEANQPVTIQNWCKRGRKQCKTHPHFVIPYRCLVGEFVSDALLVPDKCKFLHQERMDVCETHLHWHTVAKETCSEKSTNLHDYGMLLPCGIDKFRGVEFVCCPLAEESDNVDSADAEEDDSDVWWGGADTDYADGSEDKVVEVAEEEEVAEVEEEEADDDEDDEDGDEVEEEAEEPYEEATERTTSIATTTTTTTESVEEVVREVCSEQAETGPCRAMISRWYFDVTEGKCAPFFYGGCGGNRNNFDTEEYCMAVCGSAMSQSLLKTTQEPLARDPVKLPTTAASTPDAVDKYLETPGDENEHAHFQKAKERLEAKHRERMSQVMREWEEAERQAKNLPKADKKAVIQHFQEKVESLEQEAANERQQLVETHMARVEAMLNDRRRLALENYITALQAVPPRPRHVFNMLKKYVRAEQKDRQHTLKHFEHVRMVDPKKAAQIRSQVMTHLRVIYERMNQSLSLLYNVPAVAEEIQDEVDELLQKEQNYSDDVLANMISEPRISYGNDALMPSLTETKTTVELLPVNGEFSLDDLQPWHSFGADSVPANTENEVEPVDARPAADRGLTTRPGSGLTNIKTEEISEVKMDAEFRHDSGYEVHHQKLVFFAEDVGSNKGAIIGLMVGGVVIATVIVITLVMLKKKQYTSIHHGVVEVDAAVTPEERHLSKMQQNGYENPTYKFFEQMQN
In short: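 Aβ1-42 pretreated with HFIP (8 mg/ml), dried under nitrogen, 5 mM stock in DMSO. Diluted in 50 mM phosphate buffer pH 7.4 to 100 µM final and incubated with or without 50 µM compound for 48 h at 37 °C. Diluted with glycine-NaOH 50 mM pH 8.0, then ThT fluorescence read. Buffer blanks included. Mean ± SD of three experiments.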

[3] = Antioxidant activity assessed as trolox equivalent of AAPH-induced radical scavenging activity at 100 uM preincubated for 15 mins followed by AAPH addition and measured at 1 minute interval for 80 mins by ORAC-FL assay; type: functional
In short: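 ORAC-FL in 75 mM phosphate buffer, pH 7.4. Fluorescein 70 nM final was preincubated with the antioxidant 15 min at 37 °C, then AAPH 12 mM final was added. Fluorescence read every minute for 80 min (ex 485/em 520 nm). Net AUC = AUC sample minus AUC blank. Trolox calibration 1–8 µM gave Trolox equivalents. At least three independent runs, each in triplicate.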

[4] = Antioxidant activity assessed as DPPH radical scavenging activity at 50 uM preincubated for 5 mins followed by DPPH addition and measured after 30 mins by ultraviolet spectrophotometric analysis relative to control; type: functional
In short: (§2)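 DPPH (0.1 mM) in methanol. Test compound was added and held 5 min before DPPH, then 30 min incubation. Absorbance read at 517 nm. Scavenging % = (A1−A2)/A1×100, with A1 the control absorbance and A2 the compound absorbance. Run in triplicate in 96-well plates.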

[5] = molecular target: T1, Amyloid-beta precursor protein; assay: Disaggregation of self-induced amyloid beta (1 to 42) (unknown origin) preformed fibrils measured after 24 hrs by ThT fluorescence assay relative to control
In short: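 HFIP-pretreated Aβ1-42, DMSO stock, diluted in 50 mM phosphate buffer pH 7.4 (100 µM final). Incubated 48 h at 37 °C to form fibrils, then compound or buffer added and held 24 h at 37 °C. Diluted to 200 µl with glycine-NaOH 50 mM pH 8.0, then ThT fluorescence read. Peptide-free buffer blanks with and without compound. Triplicates.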

[6] = Antioxidant activity assessed as DPPH radical scavenging activity at 10 uM preincubated for 5 mins followed by DPPH addition and measured after 30 mins by ultraviolet spectrophotometric analysis relative to control; type: functional; in short: as §2
[7] = Antioxidant activity assessed as DPPH radical scavenging activity at 100 uM preincubated for 5 mins followed by DPPH addition and measured after 30 mins by ultraviolet spectrophotometric analysis relative to control; type: functional; in short: as §2
[8] = molecular target: T1, Amyloid-beta precursor protein; assay: Inhibition of self-induced amyloid beta (1 to 42) (unknown origin) aggregation at 12.5 uM measured after 48 hrs by ThT fluorescence assay relative to control
In short: (§3)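 Aβ1-42 is pretreated with HFIP (8 mg/ml) and dried to a film under nitrogen. The film is dissolved in DMSO to a 5 mM stock. This is diluted in 50 mM phosphate buffer, pH 7.4, to 100 µM final peptide, with or without compound, and incubated at 37 °C for 48 h. Samples are then diluted with 50 mM glycine-NaOH, pH 8.0, and fibrils quantified by ThT fluorescence. Blanks without Aβ are subtracted. Values are means ± SD of three experiments.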

[9] = molecular target: T1, Amyloid-beta precursor protein; assay: Inhibition of self-induced amyloid beta (1 to 42) (unknown origin) aggregation at 25 uM measured after 48 hrs by ThT fluorescence assay relative to control; in short: as §3
[10] = molecular target: T1, Amyloid-beta precursor protein; assay: Inhibition of self-induced amyloid beta (1 to 42) (unknown origin) aggregation at 75 uM measured after 48 hrs by ThT fluorescence assay relative to control; in short: as §3
[11] = molecular target: T1, Amyloid-beta precursor protein; assay: Inhibition of self-induced amyloid beta (1 to 42) (unknown origin) aggregation at 100 uM measured after 48 hrs by ThT fluorescence assay relative to control; in short: as §3
[12] = molecular target: T1, Amyloid-beta precursor protein; assay: Inhibition of self-induced amyloid beta (1 to 42) (unknown origin) aggregation measured after 48 hrs by ThT fluorescence assay; in short: as §3
[13] = molecular target: T1, Amyloid-beta precursor protein; assay: Inhibition of self-induced amyloid beta (1 to 42) (unknown origin) aggregation at 50 uM for 48 hrs by TEM analysis
In short: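 Aβ1-42 in 50 mM phosphate buffer, pH 7.4, is incubated with or without compound at 37 °C for 48 h, with a curcumin co-incubation and a 0 h sample as comparisons. 10 µL aliquots are applied to carbon grids for 1 min at room temperature, washed with water and negatively stained with sodium phosphotungstate for 1 min. Fibrils are then imaged by transmission electron microscopy.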

[14] = molecular target: T1, Amyloid-beta precursor protein; conditions: 25 uM

Compound `Clc1ccccc1C1C=C(c2cccc3ccccc23)Nc2nncn21` (stereo not drawn) has a Ratio IC50 [1] of 1.03, an IC50 (Acetylcholinesterase) of 74 nM and an IC50 (Cholinesterase) of 76 nM. It also gave an inhibition [2] of 40.4%, an Activity (umolequiv/umol) [3] of 0.39 and an Activity [4] of 15.5%.

Work on `COc1ccc(OC)c(C2C=C(c3cccc4ccccc34)Nc3nncn32)c1` (stereo not drawn) yielded a Ratio IC50 [1] of over 160, an IC50 (Acetylcholinesterase) of 602 nM and an IC50 (Cholinesterase) of over 100000 nM. For the same compound, the inhibition [2] was 42.1%, the Activity [5] was 47.9% and the Activity (umolequiv/umol) [3] was 0.472. The Activity [4] was 53.8%.

With `O=C(O)c1cc(O)c(O)c(O)c1` the Activity [6] was 66% and the Activity [7] was 95.3%.

Work on `COc1ccc(-c2cc(-c3cccc4ccccc34)nc3nncn23)cc1OC` yielded a Ratio IC50 [1] of over 33.4, an IC50 (Acetylcholinesterase) of 3000 nM and an IC50 (Cholinesterase) of over 100000 nM. It also gave an inhibition [2] of 36.6%, an Activity (umolequiv/umol) [3] of 0.234 and an Activity [4] of 27.9%.

In the case of `CN(C)c1ccc(-c2cc(-c3cccc4ccccc34)nc3nncn23)cc1`, the Ratio IC50 [1] is reported as 166, the IC50 (Acetylcholinesterase) is reported as 126 nM and the IC50 (Cholinesterase) is reported as 20900 nM. The inhibition [2] was 43.1%, the Activity [5] was 54.5% and the Activity (umolequiv/umol) [3] was 0.171. It also gave an Activity [4] of 21.3%.

With `c1coc(-c2cc(-c3cccc4ccccc34)nc3nncn23)c1` the Ratio IC50 [1] was 37.7, the IC50 (Acetylcholinesterase) was 14 nM and the IC50 (Cholinesterase) was 528 nM. For the same compound, the inhibition [2] was 12.1%, the Activity (umolequiv/umol) [3] was 0.101 and the Activity [4] was 20.4%.

Work on `O=[N+]([O-])c1cccc(C2C=C(c3cccc4ccccc34)Nc3nncn32)c1` (stereo not drawn) yielded an IC50 (Acetylcholinesterase) of over 100000 nM, an IC50 (Cholinesterase) of over 100000 nM and an inhibition [2] of 72.8%. The Activity [5] was 58.8%, the inhibition [8] was 42% and the inhibition [9] was 59.3%. The inhibition [10] was 85.8%, the inhibition [11] was 91.4% and the IC50 [12] was 17400 nM. The inhibition [13] was “Active”, the Activity (umolequiv/umol) [3] was 0.508 and the Activity [4] was 33%.

For `COc1cc(/C=C/C(=O)CC(=O)/C=C/c2ccc(O)c(OC)c2)ccc1O`, the inhibition [14] was “Active”.

In the case of `Fc1ccc(C2C=C(c3cccc4ccccc34)Nc3nncn32)cc1` (stereo not drawn), the Ratio IC50 [1] is reported as 19.7, the IC50 (Acetylcholinesterase) is reported as 1910 nM and the IC50 (Cholinesterase) is reported as 39000 nM. For the same compound, the inhibition [2] was 85.5%, the Activity [5] was 62.6% and the inhibition [8] was 70.4%. For the same compound, the inhibition [9] was 82.4%, the inhibition [10] was 87.5% and the inhibition [11] was 95.4%. For the same compound, the IC50 [12] was 3870 nM, the inhibition [13] was “Active” and the Activity (umolequiv/umol) [3] was 0.347. It also gave an Activity [4] of 36.2%.

In the case of `Clc1ccc(C2C=C(c3cccc4ccccc34)Nc3nncn32)cc1` (stereo not drawn), the Ratio IC50 [1] is reported as 2.42, the IC50 (Acetylcholinesterase) is reported as 371 nM and the IC50 (Cholinesterase) is reported as 900 nM. The inhibition [2] was “inactive”, the Activity (umolequiv/umol) [3] was 0.268 and the Activity [4] was 19.2%.

Work on `COc1ccc(C2C=C(c3cccc4ccccc34)Nc3nncn32)cc1` (stereo not drawn) yielded a Ratio IC50 [1] of 17.4, an IC50 (Acetylcholinesterase) of 8.6 nM and an IC50 (Cholinesterase) of 150 nM. For the same compound, the inhibition [2] was 31.2%, the Activity (umolequiv/umol) [3] was 0.446 and the Activity [4] was 35%.

`c1ccc(-c2cc(-c3cccc4ccccc34)nc3nncn23)cc1` gave a Ratio IC50 [1] of over 168, an IC50 (Acetylcholinesterase) of 597 nM and an IC50 (Cholinesterase) of over 100000 nM. For the same compound, the inhibition [2] was “inactive”, the Activity (umolequiv/umol) [3] was 0.301 and the Activity [4] was 18.8%.
